Screens from PubChem BioAssay.
In the library only some 4.6% were active in any assay of this set; here they are far more common.
TAAR1 ag: human TAAR1 agonism; CHO RD-HGA16 TAAR1, Fluo-8 calcium fluorescence; vehicle wells 0%, saturating PEA agonist 100%; hit rate 0.99% among 360,000; activation, % at 3 µM;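 active = activation above the mean activation of all test compounds in the run plus 3 SD, cut at about 38% in these data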
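Test system: RD-HGA16 (CHO) cells co-expressing Gα16 and hTAAR1; dosing: one-point dosing at 3 µM (nominal); timing: 17-24 h seeding, 75 min 37 °C dye, 30 min RT; signal: kinetic Fluo-8 calcium fluorescence; read-out basis: % activation relative to PEA EC100 response; controls: DMSO and PEA EC100; replicates: n 1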
CHO parental Ca: signal in parental CHO cells, OX1R antagonist counter-screen | parental CHO-K1, ATP-induced calcium, Fluo-8 fluorescence | inhibition, % at 5.6 µM | hit rate 0.63% among 330,000;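 active = inhibition above that plate's mean sample inhibition plus 3 SD, cut at about 26% in these data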;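 note: 0% = ATP-challenged DMSO wells and 100% = DMSO wells without ATP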
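Material: Parental CHO cells | Reagent: ATP | Compound dosing: Single nominal dose of 5.6 µM per compound | Detection: Intracellular calcium via Fluo-8 no-wash fluorescent dye | Read-out: % inhibition of ATP-induced calcium mobilization | Benchmarks: Low control ATP plus DMSO, high control DMSO only | Replicates: Singlicate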
OX1R antag-1: human HCRTR1 antagonism | O43613 | CHO/OX1R cells, Fluo-8 calcium fluorescence, orexin A | inhibition, % at 5 µM | hit rate 0.43% among 330,000;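 active = inhibition above its plate's threshold, mean inhibition of all tested compounds on the plate plus 3 SD, cut at about 37% in these data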;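 note: 0% = orexin A challenge wells and 100% = SB-334867-A antagonist wells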
TAAR1 antag: antagonists of human TAAR1; Q96RJ0; CHO RD-HGA16 TAAR1, Fluo-8 calcium fluorescence, antagonist; inhibition, % at 3 µM; hit rate 1.5% among 360,000;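 active = inhibition above a per-plate cutoff, the mean inhibition of test compounds on that plate plus 3 SD, cut at about 49% in these data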;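 note: 0% = DMSO plus EC80 beta-PEA response and 100% = DMSO alone without agonist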
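Material: CHO RD-HGA16 cells bearing hTAAR1; compound dosing: one-point dosing, 3 µM nominal final; schedule: dye loading 75 min at 37 °C, then 30 min room temperature; measured by: calcium fluorescence with Fluo-8; control set: vehicle and agonist controls; replication: n of 1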
GPR7 antagonist: blocks human GPR7 receptor signaling; GPR7-expressing cells, fluorescence antagonist assay; inhibition, % at 4.4 µM; hit rate 1.1% among 290,000; AID 1861; in the data active = inhibition above about 16%, passing the limit was not always enough;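 note: cells stimulated with the agonist NPW; 0% = agonist with vehicle and 100% = vehicle without agonist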
Target sequence (P48145 whole entry, looked up): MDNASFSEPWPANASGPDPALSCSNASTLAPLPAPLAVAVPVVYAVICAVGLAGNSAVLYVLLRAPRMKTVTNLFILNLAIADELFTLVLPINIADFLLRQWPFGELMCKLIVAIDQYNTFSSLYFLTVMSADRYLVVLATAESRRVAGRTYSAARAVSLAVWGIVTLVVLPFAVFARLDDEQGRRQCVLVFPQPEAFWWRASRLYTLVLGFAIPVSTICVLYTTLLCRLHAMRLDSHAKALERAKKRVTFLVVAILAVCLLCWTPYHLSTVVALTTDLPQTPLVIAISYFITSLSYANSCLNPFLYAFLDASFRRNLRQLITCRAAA
OX1R antag-2: OX1R (human) antagonism; inhibition, % at 6.6 µM; hit rate 1.8% among 330,000; OX1R-expressing cells, FRET antagonist read-out; O43613; in the data active = inhibition mostly above about 38%, no sharp cut-off; inactive = mostly below about 40%;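 note: 0% = agonist challenge alone and 100% = reference antagonist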
TAAR1 ag confirm: confirmation of human TAAR1 agonists. shares compounds with TAAR1 ag. hit rate 82% among 2,400. activation, % at 3 µM. CHO RD-HGA16 TAAR1, Fluo-8 calcium fluorescence; scaled: DMSO 0%, maximal phenethylamine 100%;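 active = activation above a cutoff set at the run's mean compound activation plus 3 SD, cut at about 39% in these data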
Ga16 nonsel ag: nonselective agonist in parental cells, TAAR1 agonist counter-screen | hit rate 50% among 2,400 | activation, % at 3 µM | shares compounds with TAAR1 ag | CHO-Ga16 parental, Fluo-8 calcium fluorescence; normalized to maximal ATP response, DMSO zero | AID 651787;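 active = activation above the run cutoff, the mean activation over all tested wells plus 3 SD, cut at about 12% in these data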;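 note: 0% = DMSO wells and 100% = maximal ATP response on the peak over basal ratio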
TAAR1 desensitize: human TAAR1 agonist that also desensitizes the receptor | shares compounds with TAAR1 ag | CHO RD-HGA16 hTAAR1, Fluo-8 calcium, beta-PEA response inhibition | inhibition, % at 3 µM | hit rate 46% among 2,400 | AID 651951;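 active = inhibition above the run cutoff, the mean inhibition of all test compounds plus 3 SD, cut at about 49% in these data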;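 note: beta-PEA stimulus applied at its EC80; loss of beta-PEA calcium signal after compound pretreatment read as receptor desensitization; 0% = DMSO with beta-PEA at EC80 and 100% = DMSO alone without agonist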
Ga16 antag count: counter-screen for TAAR1 agonists: nonselective Ga16 antagonists | CHO-Ga16 ATP-induced calcium, Fluo-8 fluorescence | shares compounds with TAAR1 ag | hit rate 39% among 2,400 | inhibition, % at 3 µM | AID 651952;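 active = inhibition above the plate's mean compound inhibition plus 3 SD, computed per plate, cut at about 22% in these data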;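 note: 0% = EC80 ATP with DMSO and 100% = DMSO wells without ATP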
* marks the source's active call; other numbers are inactive results; . = no result given.

SMILES | TAAR1 ag | CHO parental Ca | OX1R antag-1 | TAAR1 antag | GPR7 antagonist | OX1R antag-2 | TAAR1 ag confirm | Ga16 nonsel ag | TAAR1 desensitize | Ga16 antag count
NCCc1ccc(O)cc1 | 118.2* | 9.9 | 4.4 | 88.9* | -6.4 | 9.9 | 98.7* | 2.7 | 94.2* | 1.3
CCOc1cc(CNCCc2cccc(F)c2)ccc1OC | 21.6 | -21.2 | -21.2 | -14.2 | 7.8 | -3.0 | . | . | . | .
CCC(=NCCc1ccccc1)c1c(O)n(C)c(=O)n(C)c1=O | 62.4* | 1.8 | 2.4 | -3.2 | -8.4 | 3.7 | 60.6* | 10.2 | 40.0 | 32.2*
Cc1ncc(CNC(=O)N(CCCl)N=O)c(N)n1 | 2.2 | 2.2 | -0.5 | -30.0 | . | 15.5 | . | . | . | .
CCCCn1c(O)c(C(CC)=NCCc2ccccc2)c(=O)[nH]c1=O | 58.0* | -10.4 | -14.1 | 70.0* | -9.8 | 6.5 | 68.4* | 6.9 | 42.6 | 23.4*
O=C1C2CC=CCC2C(=O)N1SC(Cl)(Cl)Cl (stereo not drawn) | 57.4* | . | . | 53.8* | . | . | 42.9* | 25.8* | 55.0* | 48.9*
CCc1cc(=O)oc2c(C)c(OCC(=O)N3C[C@H]4C[C@@H](C3)c3cccc(=O)n3C4)ccc12 | -0.5 | -7.2 | -10.9 | -2.6 | 4.7 | 8.8 | . | . | . | .
CCCCCn1c(=O)c(C(=O)Nc2ccccc2S(N)(=O)=O)c(O)c2ccccc21 | 3.8 | -25.3 | -24.8 | -7.0 | -3.0 | 35.0 | . | . | . | .
O=C(/C=C/c1ccc(F)cc1)NC(=S)N1C[C@H]2C[C@H](C1)c1cccc(=O)n1C2 | 0.5 | -16.6 | -19.2 | -14.5 | -11.5 | 7.9 | . | . | . | .
CC(C)(O)/C=C/C(=O)C(C)(O)C1C(O)CC2(C)C3CC=C4C(C=C(O)C(=O)C4(C)C)C3(C)C(=O)CC12C (stereo not drawn) | 1.6 | . | . | -13.9 | . | . | . | . | . | .
CCOc1ccc([N+](=O)[O-])cc1CNCCc1ccccc1 | 51.8* | -14.2 | -27.4 | 26.7 | 44.1* | 38.5 | 65.7* | 2.1 | 50.5* | 17.6
c1ccc(Cc2cnc(N3CCNCC3)nc2)cc1 | 44.6* | . | . | -17.6 | . | . | 58.2* | -0.1 | 19.0 | 5.5
CCOc1ccc(NC(=O)c2c(O)[nH]c(=O)[nH]c2=O)cc1 | 0.4 | -0.5 | -7.9 | -3.3 | . | 25.1 | . | . | . | .
COc1ccc(NP(=O)(Nc2ccc(OC)cc2)Oc2ccccc2)cc1 | 5.3 | -7.6 | -18.1 | 28.3 | 7.3 | 8.8 | . | . | . | .
CCC(C)n1c(O)c(C=NCCc2ccccc2)c(=O)[nH]c1=S (stereo not drawn) | 68.8* | -20.9 | -50.4 | 5.1 | -20.4 | 9.1 | 59.9* | 1.2 | 14.1 | 7.7
COc1cccc(-c2ccc3c(c2)C2c4cnnn4-c4ccccc4C(=O)N2CC3)c1 (stereo not drawn) | -0.1 | . | . | 1.5 | . | . | . | . | . | .
Cc1cccc2nc(-c3ccccc3)c(-c3ccc(CN4CCC(n5c(=O)[nH]c6ccccc65)CC4)cc3)nc12 | 1.8 | . | . | 26.9 | . | . | . | . | . | .
CCC(=NCc1ccco1)c1c(O)n(C)c(=O)n(C)c1=O | 21.2 | -9.7 | 11.6 | -15.2 | -10.0 | 5.5 | . | . | . | .
CCOC(=O)C1(c2ccccc2)CCN(CCC(=O)Nc2ccc(OC)cc2)CC1 | 4.6 | . | . | -15.6 | . | . | . | . | . | .
O=C(c1ccccc1)N1Cc2cc(Br)ccc2-n2nncc2C1 | 2.5 | . | . | -19.0 | . | . | . | . | . | .
C=CCn1c(O)c(C(CC)=NCCc2ccccc2)c(=O)[nH]c1=O | 73.6* | -9.2 | -31.0 | 29.9 | -12.0 | 19.5 | 77.9* | 4.8 | 40.2 | 4.9
Clc1ccc(CCNCc2ccncc2)c(Cl)c1 | 74.5* | -11.8 | -15.4 | 51.6* | 13.0 | -5.4 | 89.3* | 5.4 | 71.5* | 0.8
O=C(O)CCl | 0.5 | . | . | 6.9 | . | . | . | . | . | .
